A value given as a limit tells only on which side of the number the result lay.

In this test the target is T1, fMet-Leu-Phe receptor (Homo sapiens) (UniProt P21462).
T1 sequence (whole entry): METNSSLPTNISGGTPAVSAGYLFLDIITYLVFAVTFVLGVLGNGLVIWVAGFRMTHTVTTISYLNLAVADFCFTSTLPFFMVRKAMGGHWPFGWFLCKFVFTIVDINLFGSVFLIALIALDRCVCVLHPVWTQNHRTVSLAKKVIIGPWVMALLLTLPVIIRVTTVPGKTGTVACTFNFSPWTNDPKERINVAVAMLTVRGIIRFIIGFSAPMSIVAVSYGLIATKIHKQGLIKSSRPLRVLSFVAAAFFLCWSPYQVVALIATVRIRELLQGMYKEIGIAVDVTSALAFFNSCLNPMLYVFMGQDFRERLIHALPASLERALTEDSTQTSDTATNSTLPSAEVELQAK
Description: Inhibitory activity against Human formylpeptide receptor (FPR) of human leukemia HL-60 cells. The test is classed as cell-based. The method in brief: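 HL-60 cells differentiated 48 h with 0.2 mM dibutyryl cAMP, washed, then treated with 5 μM cytochalasin B (5–10 min, 37 °C). Stimulated 10 min with 30 nM f-MLF. N-acetyl-β-D-glucosaminidase release read at 410 nm on p-nitrophenyl substrate after spontaneous-release subtraction. Duplicate wells; IC20/IC50 as mean ± SD of independent experiments.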
In the case of `CC/C=C/C[C@@H](C)[C@@H](O)[C@H]1C(=O)N[C@@H](CC)C(=O)N(C)CC(=O)N(C)[C@@H](Cc2ccccc2)C(=O)N[C@H](C(C)C)C(=O)N(C)[C@H](CC(C)C)C(=O)N[C@@H](C)C(=O)N[C@H](C)C(=O)N(C)[C@@H](CC(C)C)C(=O)N(C)[C@@H](CC(C)C)C(=O)N(C)[C@@H](C(C)C)C(=O)N1C`, the IC20 (usually the concentration at which the effect reaches the 20% level) turned out to be 4 µM.

For `C/C=C/C[C@@H](C)C[C@H]1C(=O)N[C@@H](CC)C(=O)N(C)CC(=O)N(C)[C@H](CC(C)C)C(=O)N[C@H](C(C)C)C(=O)N(C)[C@H](CC(C)C)C(=O)N[C@@H](C)C(=O)N[C@H](C)C(=O)N(C)[C@@H](CC(C)C)C(=O)N(C)[C@@H](CC(C)C)C(=O)N(C)[C@@H](C(C)C)C(=O)N1C`, the 20% effect level (IC20) was put at 2.4 µM.

The molecule `CC/C=C/C[C@@H](C)[C@@H](O)[C@H]1C(=O)N[C@@H](CC)C(=O)N(C)CC(=O)N(C)[C@@H]([C@@H](C)CC)C(=O)N[C@H](C(C)C)C(=O)N(C)[C@H](CC(C)C)C(=O)N[C@@H](C)C(=O)N[C@H](C)C(=O)N(C)[C@@H](CC(C)C)C(=O)N(C)[C@@H](CC(C)C)C(=O)N(C)[C@@H](C(C)C)C(=O)N1C` came in with an IC20 of 1 µM.

On to `C/C=C/C[C@@H](C)[C@@H](O)[C@H]1C(=O)N[C@@H](CCC)C(=O)N(C)CC(=O)N(C)[C@H](CC(C)C)C(=O)N[C@H](C(C)C)C(=O)N(C)[C@H](CC(C)C)C(=O)N[C@@H](C)C(=O)N[C@H](C)C(=O)N[C@@H](CC(C)C)C(=O)N(C)[C@@H](CC(C)C)C(=O)N(C)[C@@H](C(C)C)C(=O)N1C`, for which it took 2.1 µM to reach the 20% level (IC20).

As to `C/C=C/C[C@@H](C)[C@@H](O)[C@H]1C(=O)N[C@@H](CC)C(=O)N(C)CC(=O)N(C)[C@H](CC(C)C)C(=O)N[C@H](C(C)C)C(=O)N[C@@H](CC(C)C)C(=O)N[C@@H](C)C(=O)N[C@H](C)C(=O)N(C)[C@@H](CC(C)C)C(=O)N[C@@H](CC(C)C)C(=O)N(C)[C@@H](C(C)C)C(=O)N1C`, the IC20 is 0.37 µM.

`CCC[C@@H]1NC(=O)[C@H](CC(C)C)N(C)C(=O)[C@H](C(C)C)N(C)C(=O)[C@H](CC(C)C)N(C)C(=O)[C@H](CC(C)C)N(C)C(=O)[C@@H](C)NC(=O)[C@H](C)NC(=O)[C@@H](CC(C)C)N(C)C(=O)[C@H](C(C)C)NC(=O)[C@@H](CC(C)C)N(C)C(=O)CN(C)C1=O` yielded an IC20 of 7.6 µM.

In turn, `CCCCCC[C@H]1C(=O)N[C@@H](CC)C(=O)N(C)CC(=O)N(C)[C@H](CC(C)C)C(=O)N[C@H](C(C)C)C(=O)N(C)[C@H](CC(C)C)C(=O)N[C@@H](C)C(=O)N[C@H](C)C(=O)N(C)[C@@H](CC(C)C)C(=O)N(C)[C@@H](CC(C)C)C(=O)N(C)[C@@H](C(C)C)C(=O)N1C` showed a 20% effect concentration (IC20) of 1.7 µM.

Molecule `C/C=C/C[C@@H](C)[C@@H](O)[C@H]1C(=O)N[C@@H]([C@@H](C)O)C(=O)N(C)CC(=O)N(C)[C@H](CC(C)C)C(=O)N[C@H](C(C)C)C(=O)N(C)[C@H](CC(C)C)C(=O)N[C@@H](C)C(=O)N[C@H](C)C(=O)N(C)[C@@H](CC(C)C)C(=O)N[C@@H](CC(C)C)C(=O)N(C)[C@@H](C(C)C)C(=O)N1C` showed a concentration for an effect of 20% (IC20) of 2.05 µM.

With `C/C=C/C[C@@H](C)[C@@H](O)[C@H]1C(=O)N[C@@H]([C@@H](C)O)C(=O)N(C)CC(=O)N(C)[C@H](CC(C)C)C(=O)N[C@@H](CC(C)C)C(=O)N(C)[C@H](CC(C)C)C(=O)N[C@@H](C)C(=O)N[C@H](C)C(=O)N(C)[C@@H](CC(C)C)C(=O)N[C@@H](CC(C)C)C(=O)N(C)[C@@H](C(C)C)C(=O)N1C`, the 20% effect concentration (IC20) amounted to 0.2 µM.

Take `C/C=C/C[C@@H](C)[C@@H](O)[C@H]1C(=O)N[C@@H](CC)C(=O)N(C)CC(=O)N(C)[C@H](CC(C)C)C(=O)N[C@H](C(C)C)C(=O)N(C)[C@H](CC(C)C)C(=O)N[C@@H](C)C(=O)N[C@H](C)C(=O)N(C)[C@@H](CC(C)C)C(=O)N(C)[C@@H](CC(C)C)C(=O)N[C@@H](C(C)C)C(=O)N1C`: the IC20 worked out at 3.8 µM.

With `CC/C=C/C[C@@H](C)[C@@H](O)[C@H]1C(=O)N[C@@H]([C@@H](C)O)C(=O)N(C)CC(=O)N(C)[C@H](CC(C)C)C(=O)N[C@H](C(C)C)C(=O)N(C)[C@H](CC(C)C)C(=O)N[C@@H](C)C(=O)N[C@H](C)C(=O)N(C)[C@@H](CC(C)C)C(=O)N(C)[C@@H](CC(C)C)C(=O)N(C)[C@@H](C(C)C)C(=O)N1C`, it took 2.2 µM to reach the 20% level (IC20).

Take `CC[C@@H]1NC(=O)[C@H](CC2CCCCC2)N(C)C(=O)[C@H](C(C)C)N(C)C(=O)[C@H](CC(C)C)N(C)C(=O)[C@H](CC(C)C)N(C)C(=O)[C@@H](C)NC(=O)[C@H](C)NC(=O)[C@@H](CC(C)C)N(C)C(=O)[C@@H](C(C)C)NC(=O)[C@@H](CC(C)C)N(C)C(=O)CN(C)C1=O`: the 20% effect concentration (IC20) came to 1.69 µM.

Consider `C/C=C/C[C@@H](C)[C@@H](O)[C@H]1C(=O)N[C@@H](C(C)C)C(=O)N(C)CC(=O)N(C)[C@H](CC(C)C)C(=O)N[C@H](C(C)C)C(=O)N(C)[C@H](CC(C)C)C(=O)N[C@@H](C)C(=O)N[C@H](C)C(=O)N(C)[C@@H](CC(C)C)C(=O)N[C@@H](CC(C)C)C(=O)N(C)[C@@H](C(C)C)C(=O)N1C`, for which the IC20 was found to be 1.4 µM.

Take `CC/C=C/C[C@@H](C)[C@@H](O)[C@H]1C(=O)N[C@@H](CC)C(=O)N(C)CC(=O)N(C)[C@H](CC(C)C)C(=O)N[C@H](C(C)C)C(=O)N(C)[C@H](CC(C)C)C(=O)N[C@@H](C)C(=O)N[C@H](CCCCN)C(=O)N(C)[C@@H](CC(C)C)C(=O)N(C)[C@@H](CC(C)C)C(=O)N(C)[C@@H](C(C)C)C(=O)N1C`: the 20% effect level (IC20) was put at 0.5 µM.

With `C/C=C/C[C@@H](C)[C@@H](O)[C@H]1C(=O)N[C@@H]([C@@H](C)O)C(=O)NCC(=O)N(C)[C@H](CC(C)C)C(=O)N[C@@H](CC(C)C)C(=O)N(C)[C@H](CC(C)C)C(=O)N[C@@H](C)C(=O)N[C@](O)(C(C)C)C(=O)N(C)[C@@H](CC(C)C)C(=O)N[C@@H](CC(C)C)C(=O)N(C)[C@@H](C(C)C)C(=O)N1C`, the IC20 was 0.13 µM.

In the case of `C/C=C/C[C@@H](C)[C@@H](O)[C@H]1C(=O)N[C@@H](CC)C(=O)NCC(=O)N(C)[C@H](CC(C)C)C(=O)N[C@H](C(C)C)C(=O)N(C)[C@H](CC(C)C)C(=O)N[C@@H](C)C(=O)N[C@H](CO)C(=O)N(C)[C@@H](CC(C)C)C(=O)N(C)[C@@H](CC(C)C)C(=O)N(C)[C@@H](C(C)C)C(=O)N1C`, the IC20 is 1.9 µM.

As for `CC[C@@H]1NC(=O)[C@H](CC(C)C)N(C)C(=O)[C@H](C(C)C)N(C)C(=O)[C@H](CC(C)C)N(C)C(=O)[C@H](CC(C)C)N(C)C(=O)[C@@H](C)NC(=O)[C@H](C)NC(=O)[C@@H](CC(C)C)N(C)C(=O)[C@@H](C(C)C)NC(=O)[C@@H](CC(C)C)N(C)C(=O)CN(C)C1=O`, the IC20 is over 10 µM.

Regarding `C/C=C/C[C@@H](C)[C@@H](O)[C@H]1C(=O)N[C@@H]([C@@H](C)O)C(=O)N(C)CC(=O)N(C)[C@H](CC(C)C)C(=O)N[C@@H]([C@@H](C)CC)C(=O)N(C)[C@H](CC(C)C)C(=O)N[C@@H](C)C(=O)N[C@](O)(C(C)C)C(=O)N(C)[C@@H](CC(C)C)C(=O)N[C@@H](CC(C)C)C(=O)N(C)[C@@H](C(C)C)C(=O)N1C`, the IC20 came out at 0.29 µM.

Turning to `CC(C)C[C@@H]1NC(=O)[C@@H](CC(C)C)N(C)C(=O)CN(C)C(=O)[C@H]([C@@H](C)O)NC(=O)[C@H]([C@H](O)[C@H](C)C/C=C/CO)N(C)C(=O)[C@H](C(C)C)N(C)C(=O)[C@H](CC(C)C)NC(=O)[C@H](CC(C)C)N(C)C(=O)[C@@](O)(C(C)C)NC(=O)[C@H](C)NC(=O)[C@@H](CC(C)C)N(C)C1=O`, the 20% effect concentration (IC20) came to 0.47 µM.

In turn, `C/C=C/C[C@@H](C)[C@@H](O)[C@H]1C(=O)N[C@@H]([C@@H](C)O)C(=O)N(C)CC(=O)N(C)[C@H](CC(C)C)C(=O)N[C@@H](CC(C)C)C(=O)N(C)[C@H](CC(C)C)C(=O)N[C@@H](C)C(=O)N[C@](O)(C(C)C)C(=O)N(C)[C@@H](CC(C)C)C(=O)N[C@@H](CC(C)C)C(=O)N(C)[C@@H](C(C)C)C(=O)N1C` returned a 20% effect concentration (IC20) of 0.2 µM.

For `CC/C=C/C[C@@H](C)[C@@H](O)[C@H]1C(=O)N[C@@H](CC)C(=O)N(C)CC(=O)N(C)[C@H](CC(C)C)C(=O)N[C@H](C(C)C)C(=O)N(C)[C@@H](C)C(=O)N[C@@H](C)C(=O)N[C@H](C)C(=O)N(C)[C@@H](CC(C)C)C(=O)N(C)[C@@H](CC(C)C)C(=O)N(C)[C@@H](C(C)C)C(=O)N1C`, the IC20 was over 10 µM.

In turn, `CC/C=C/C[C@@H](C)[C@@H](O)[C@H]1C(=O)N[C@@H](CC)C(=O)N(C)CC(=O)N(C)[C@H](CC(C)C)C(=O)N[C@H](C(C)C)C(=O)N(C)[C@H](CC(C)C)C(=O)N[C@@H](CC)C(=O)N[C@H](C)C(=O)N(C)[C@@H](CC(C)C)C(=O)N(C)[C@@H](CC(C)C)C(=O)N(C)[C@@H](C(C)C)C(=O)N1C` registered an IC20 of over 10 µM.

`C/C=C/C[C@@H](C)[C@@H](O)[C@H]1C(=O)N[C@@H]([C@@H](C)O)C(=O)N(C)CC(=O)N(C)[C@H](CC(C)C)C(=O)N[C@H](C(C)C)C(=O)N(C)[C@H](CC(C)C)C(=O)N[C@@H](C)C(=O)N[C@H](C)C(=O)N(C)[C@@H](CC(C)C)C(=O)N(C)[C@@H](CC(C)C)C(=O)N[C@@H](C(C)C)C(=O)N1C` came in with a concentration for an effect of 20% (IC20) of 6.4 µM.

The molecule `CC/C=C/C[C@@H](C)[C@@H](O)[C@H]1C(=O)N[C@@H](C(C)C)C(=O)N(C)CC(=O)N(C)[C@H](CC(C)C)C(=O)N[C@H](C(C)C)C(=O)N(C)[C@H](CC(C)C)C(=O)N[C@@H](C)C(=O)N[C@H](C)C(=O)N(C)[C@@H](CC(C)C)C(=O)N(C)[C@@H](CC(C)C)C(=O)N(C)[C@@H](C(C)C)C(=O)N1C` showed an IC20 of 3.9 µM.

`C/C=C/C[C@@H](C)[C@@H](O)[C@H]1C(=O)N[C@@H](CC)C(=O)N(C)CC(=O)N(C)[C@H](CC(C)C)C(=O)N[C@H](C(C)C)C(=O)N(C)[C@H](CC(C)C)C(=O)N[C@@H](C)C(=O)N[C@H](C)C(=O)N(C)[C@@H](CC(C)C)C(=O)N(C)[C@@H](CC(C)C)C(=O)N(C)[C@@H]([C@@H](C)CC)C(=O)N1C`: the 20% effect concentration (IC20) stood at 2.9 µM.

Values taken from ChEMBL document CHEMBL1135620, “Cyclosporins: structure-activity relationships for the inhibition of the human FPR1 formylpeptide receptor” (J Med Chem, 2002).
